Experimental data reported in the RNAGym collection of RNA variant scans (doi:10.1126/science.aae0568).
This sample holds only a part of the variants without activity.

B1: tRNA (parent)
chain: GUUCCGUUGGCGUAAUGGUAACGCGUCUCCCUCCUAAGGAGAAGACUGCGGGUUCGAGUCCCGUACGGAACG

Variants of: B1
Assay: yeast fitness relative to wild type (ratio to wild type); higher = fitter; tRNA-Arg(CCU), competitive growth, 37 C, YPD
Summary of the method: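 Amplicons of the tRNA-Arg(CCU) gene were sequenced, 100-nucleotide paired-end, from the start population and from each end population of a pooled yeast competition. The competition, in six parallel replicates, lasted 24 hours in YPD at 37°C. Fitness relative to wild type was calculated from changes in genotype frequencies. Genotypes had to have ≥ 100 starting reads, and estimates < 0.5 were set to 0.5.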

Point of comparison: GUUCCGUUAGAGUAAUGGUAACGCGUCUCCCUCCUAAGGAGAAGACUGCGGGUUCGAGUCCCGUACGGCACG [G9A C11A A69C], yeast fitness 0.567. Against it:
- GUUCCGUUAGAGUAAUGGUAACGCGUCUCACUCCUAAGGAGCAGACUGCGGGUUCGAGUCCCGUACCGAACG [G9A C11A C30A A42C G67C] — lower, ≤ 0.5
- GUUCCGUUAGAGUAAUGGUAACGCGUCUCCCUCCUAAGGAGAAAAAUGCGGGUUCGAGUCCCGUACGGAACG [G9A C11A G44A C46A] — lower, ≤ 0.5
- GUUCCGUUAGCGUAAUGGUAACGCGUCUCCCUCCUAAGGAGAAGACUGCGGGUUCGAGUCCCGUGCGGAACG [G9A A65G] — higher, 0.881
- GUUCCGUUAGGGUAAUGGUAACGCGUCUCCCUCCUAAGGAGAAGACUGCCGGUUCGAGUCGCGUACGGACCG [G9A C11G G50C C61G A70C] — lower, ≤ 0.5
- GUUCCGUUAGCGUAAUGGUAACGGGUCUCCCUCGUAAGGAGACGACUGCGGGUUCGAGUCCCGUACGGAACG [G9A C24G C34G A43C] — lower, ≤ 0.5
- GUUCCGUUAGCGUAAUGGUAACGAGUCUCCCUCCUAAGGAGAAGACUGCGGGUUCGAGUCCCGUAAGGAACG [G9A C24A C66A] — lower, ≤ 0.5
- GUUCCGUUAGCGUAAUGGUAAUGCGUCUCCCUCCUAAGGAGAAGACUGCGGGUUCGAGUGCCGUCCGGAACG [G9A C22U C60G A65C] — higher, 0.648
- GUUCCGUUAGGGUAAUGGUAAUGCGUCUCCCUCCUAAGGGGAAGACUGCGGGUUCGAGUCCCGUACGGAGCG [G9A C11G C22U A40G A70G] — lower, ≤ 0.5
- GUUCCGUUAGGGUAAUGGUAACGCGUCUCCCUCCUAAGGAGAAGACUGCGGGUUGGAGUCCCGUACGGAACG [G9A C11G C55G] — lower, 0.562
- GUUCCGUUAGCGUAAUGGUAAUGCGUCUCCCUCCUAAGGAGAAGACUGCGGGGUCGAGUCCCGUACGGAACG [G9A C22U U53G] — lower, 0.555
- GUUCCGUUAGCGUAAUGGUAAUGCGUCUCCCUCCUAAGGAGAAGACUACGGGUUCGAGUGCCGUCCGGAACG [G9A C22U G48A C60G A65C] — lower, ≤ 0.5
- GUUCCGUUAGUGUAAUGGUAACGCGUCUCCCUCCUAAGGAGAAGACGGCGGGUUCGAGUCCGGUACGGCACG [G9A C11U U47G C62G A69C] — lower, ≤ 0.5
- GUUCCGUUAGCGUAAUGGUAAGGCGUCUCCCUCCUAAGGAGAAGACUGCGGGUCCGAGUCCCGUACGGAACG [G9A C22G U54C] — higher, 0.589
- GUUCCGUUAGCGUAAUGGUAAUGCGUCUCACUCCUAAGGAGAAGACUGAGGGUUAGAGUCAUGUAUGGAACG [G9A C22U C30A C49A C55A C61A C62U C66U] — lower, ≤ 0.5
- GUUCCGUUAGGGUAAUGGUAACGCGUCUCCCUCCUUAGGAGAAGACUGCGGGUUCGAGUCCCGUACGGAACG [G9A C11G A36U] — lower, ≤ 0.5
- GUUCCGUUAGGGUAAUGGUAACGCGUCUCCCUCCUAAGGAGAAGACUGCGGGUUCGUGUCCCGUACGGAACG [G9A C11G A57U] — lower, ≤ 0.5
- GUUCCGUUAGGGUAAUGGUAACGCGUCUCCCGCCUAAGGAGAAGGCUGUGGGAUCGAGUCCCGUACGGAACG [G9A C11G U32G A45G C49U U53A] — lower, 0.549
- GUUCCGUUAGUGUGAUGGUAACGCGUCUACCUCCUAAGGAGAAGACUGCGGGUUCGAGUCCCGUACGGAACG [G9A C11U A14G C29A] — lower, ≤ 0.5
- GUUCCGUUAGAGUAAUGGUAACGCGUCUCACUCCUAAGGAGCAGACUGCGGGUUCGAGUCCCGUACGGAACG [G9A C11A C30A A42C] — lower, 0.531
- GUUCCGUUAGUGUAAUGGUAACGCGUCUCCCUCCUCAGGAGAAGACUGCGGGUUCGAGUCCCGUACGGAACG [G9A C11U A36C] — lower, ≤ 0.5
- GUUCCGUUAGCGUAAUGGUAAAGCGUCUCCCUCCUAAGGAGAAGACGGCGGGUUAGAGUCCCGUACGGAACG [G9A C22A U47G C55A] — lower, ≤ 0.5
- GUUCCGUUAGUGUAAUGGUAACGCGUCUCCCUCCUAAGGAGAAGACUGCGGGUUGGAGUCCCGUACGGAACG [G9A C11U C55G] — higher, 0.601
- GUUCCGUUAGUGUAAUGGUAACGCGUCUCCCUCCUAAGGAGAAGACUGCGGGUUCGAGUCCCGUACGGCACG [G9A C11U A69C] — higher, 0.787
- GUUCCGUUAGCGUAAUGGUAAGGCGUCUCCCUCCCAAGGAGAAGACUGCGGGUUCGAGUCCCGUACGGAGCG [G9A C22G U35C A70G] — lower, ≤ 0.5
- GUUCCGUUAGCGUAAUGGUAACGCGUCUCCCUCCUAAGGAGAAGACUGCGGGUUCGAGUCCCGUACGGCACG [G9A A69C] — higher, 1.05
- GUUCCGUUAGAGUAAUGGUAACGCGUCUCCCUCCUAAGGAGAAGACUGCCGGUUAGAGUCCCGUACGGAACG [G9A C11A G50C C55A] — lower, ≤ 0.5
- GUUCCGUUAGCGUAAUGGUAACGCGUCUCCCUCCUAAGGAGAAGACUGCGGGUUCGAGUCCCGUGCGGAGCG [G9A A65G A70G] — higher, 0.595
- GUUCCGUUAGCGUAAUGGUAACGCGUCUCCCUCCUAAGGAGAAGACUGCGGGUUCGAGUCCCGUACGGACCG [G9A A70C] — higher, 1.06
- GUUCCGUUAGCGUAAUGGUAACGCGUCUCCCUCCUAAGGAGAAGACUGCGGGUUCGAGUCCCGUACGGAUCG [G9A A70U] — higher, 0.875
- GUUCCGUUAGUGUAAUGGUAACGCGUCUACCUCCUAAGGAGAAGACUGCGGGUUCGAGUCCCGUACGGAACG [G9A C11U C29A] — lower, 0.506
- GUUCCGUUAGCGUAAUGGUAAAGCGUCUCCCUCCUAAGGAGAAGACGGCGGGUUAGAGUCCCGCACAGAACG [G9A C22A U47G C55A U64C G67A] — lower, ≤ 0.5
- GUUCCGUUAGGGGAAUGGUAACCCAUCUCCCUCUUAAGGAGAAGACUGCGGGUUCGAGCCCCGUAUGGAACG [G9A C11G U13G G23C G25A C34U U59C C66U] — lower, ≤ 0.5
- GUUCCGUUAGGGUAAUGGUAACGGGUCUCCCGCCUAAGGAGAAGACUGCGGCUUCGAGUCCCGUACGGAACG [G9A C11G C24G U32G G52C] — lower, ≤ 0.5
- GUUCCGUUAGGGUAAUGGUAAUGCGUCUCCCUCCUAAGGGGAAGACUGCGGGUUCGAGUCCCGUACGGAACG [G9A C11G C22U A40G] — lower, ≤ 0.5
- GUUCCGUUAGAGUAAUGGUGACGCGUCUCCCUCCUAAGGAGUAGACUGCGGGUUCGAGUCCCGUACGCACCG [G9A C11A A20G A42U G68C A70C] — lower, 0.554
- GUUCCGUUAGGGUAAUGGCAACGCGUCUCCCUCCUAAGGAGAAGACUGCGGGUUCAAGUGCCGUACGGAACG [G9A C11G U19C G56A C60G] — lower, 0.566
- GUUCCGUUAGGGUAAUGGUAACGCGUCUCCCUCCUAAGGAGAAGACUGCGGGUCGGAGUCCCCUACCGAACG [G9A C11G U54C C55G G63C G67C] — lower, ≤ 0.5
